We go through 15 compounds from PubChem BioAssay.

The source made the active and inactive calls.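 The calls were made as follows, unless noted: active = Her2 level under about 52% in both replicate screens, with viability over 70% of control (limit read from the data); inconclusive = Her2 under the limit in one screen only, or viability under 70%; inactive = Her2 level above the set limit.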

Test [1] is described as follows: Her2 expression decrease, cell viability multiplex – SKBR3 breast tumor cells, AlphaScreen, ATP viability, primary screen (AID 461).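 As to Her2 level: lower value means less Her2 protein in the cells.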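 As to viability: percent of carrier control wells set as 100% viability.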 The following applies: SKBR3 Her2 protein level, 18-24 h, measured here: SKBR3 viability, ATP luminescence, at 10 µM. A general note: Bead proximity is the source of the signal in Alpha formats.
Test [2] concerns the target Receptor tyrosine-protein kinase erbB-2 (Homo sapiens) (UniProt P04626). The test is described as above. The settings on record: 18-24 h, at 10 µM, stronger effect = lower value.
Test [3] can be described thus: reduced viability of SK-BR-3 breast cancer cells – cell-based, 24 h, human, pilot screen (AID 572;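 active = viability at or below 10% of carrier control in both of two separate runs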;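 also: compound exposure lasted between 18 and 24 h rather than exactly 24 h; 100% = carrier-treated control wells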). The following applies: SK-BR-3 viability, CellTiter-Glo luminescence, at 10 µM, stronger effect = lower value. A general note: In ATP-based viability assays light output follows the ATP content of the culture.
The nature of test [4]: HUVEC growth inhibition – cell-based, human, primary screen (AID 575;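 active = viability at or below 30% in both replicate assays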;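 also: 100% = median of untreated cell wells with 0.1% DMSO on each plate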). The following applies: HUVEC proliferation, CellTiter-Glo luminescence, 72 h; at 10 µM; stronger effect = lower value. An outline of the steps: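 Assay system: primary human umbilical vein endothelial cells / Buffer or medium: endothelial basal medium with 2% FBS plus growth supplements / Compound dosing: one dose, 10 µM final, 0.1% DMSO / Timing: 72 h treatment at 37 °C / Signal: CTG luminescence / Benchmarks: 32 DMSO-only cell-control wells (high), 32 MePR drug-control wells (low) per plate / Plate: collagen-coated 384-well format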

The nature of test [5]: H69AR cell proliferation blockers – human, duplicate replicates, primary screen (AID 580;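 active = viability at or under a set limit in both replicates, limit being median viability minus 3 SD, cut at about 48% in these data, passing the limit was not always enough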;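 also: 100% = mean luminescence of untreated wells and 0% = no signal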). The following applies: H69AR lung tumor cells viability, ATP luminescence, 72 h; at 10 µM; stronger effect = lower value.
The nature of test [6]: MRP1 drug-resistance reversers in H69AR cells – cell-based, doxorubicin co-treatment, pilot screen (AID 601;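 active = viability loss from added drug above about 55%, and viability with drug at most 40%, in both replicates, limit read from the data, passing the limit was not always enough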). The settings on record: CellTiter-Glo, 72 h, at 10 µM; for differential viability (reversal): stronger effect = higher value.
Test [7] can be described thus: yeast transport mutant growth inhibition pilot in 384-well plates, post-Golgi transport modulator project (AID 636; in the data active = inhibition above about 31%). The settings on record: absorbance 615 nm, about 18 h, stronger effect = higher value.
A short description of test [8]: growth suppression of yeast trafficking mutant, preliminary HTS, modulators of trafficking downstream of Golgi apparatus project, 1536-format plate, OD 615 nm (AID 637; in the data active = inhibition above about 30%). The following applies: yeast transport mutant growth, absorbance 615 nm, 18 h; stronger effect = higher value.
Setting [9] is: H69AR cells + 2 uM doxorubicin, measured here: viability with 2 uM doxorubicin, stronger effect = lower value.
The mark [10] stands for this setting: H69AR cells, compound alone cytotoxicity.

As a reminder, the viability is a read-out of living cells in per cent, often relative to untreated cells. Broadly, the inhibition is the drop in the measured response relative to a control, in per cent.

Chain of Receptor tyrosine-protein kinase erbB-2 (Homo sapiens) (P04626 whole entry, looked up): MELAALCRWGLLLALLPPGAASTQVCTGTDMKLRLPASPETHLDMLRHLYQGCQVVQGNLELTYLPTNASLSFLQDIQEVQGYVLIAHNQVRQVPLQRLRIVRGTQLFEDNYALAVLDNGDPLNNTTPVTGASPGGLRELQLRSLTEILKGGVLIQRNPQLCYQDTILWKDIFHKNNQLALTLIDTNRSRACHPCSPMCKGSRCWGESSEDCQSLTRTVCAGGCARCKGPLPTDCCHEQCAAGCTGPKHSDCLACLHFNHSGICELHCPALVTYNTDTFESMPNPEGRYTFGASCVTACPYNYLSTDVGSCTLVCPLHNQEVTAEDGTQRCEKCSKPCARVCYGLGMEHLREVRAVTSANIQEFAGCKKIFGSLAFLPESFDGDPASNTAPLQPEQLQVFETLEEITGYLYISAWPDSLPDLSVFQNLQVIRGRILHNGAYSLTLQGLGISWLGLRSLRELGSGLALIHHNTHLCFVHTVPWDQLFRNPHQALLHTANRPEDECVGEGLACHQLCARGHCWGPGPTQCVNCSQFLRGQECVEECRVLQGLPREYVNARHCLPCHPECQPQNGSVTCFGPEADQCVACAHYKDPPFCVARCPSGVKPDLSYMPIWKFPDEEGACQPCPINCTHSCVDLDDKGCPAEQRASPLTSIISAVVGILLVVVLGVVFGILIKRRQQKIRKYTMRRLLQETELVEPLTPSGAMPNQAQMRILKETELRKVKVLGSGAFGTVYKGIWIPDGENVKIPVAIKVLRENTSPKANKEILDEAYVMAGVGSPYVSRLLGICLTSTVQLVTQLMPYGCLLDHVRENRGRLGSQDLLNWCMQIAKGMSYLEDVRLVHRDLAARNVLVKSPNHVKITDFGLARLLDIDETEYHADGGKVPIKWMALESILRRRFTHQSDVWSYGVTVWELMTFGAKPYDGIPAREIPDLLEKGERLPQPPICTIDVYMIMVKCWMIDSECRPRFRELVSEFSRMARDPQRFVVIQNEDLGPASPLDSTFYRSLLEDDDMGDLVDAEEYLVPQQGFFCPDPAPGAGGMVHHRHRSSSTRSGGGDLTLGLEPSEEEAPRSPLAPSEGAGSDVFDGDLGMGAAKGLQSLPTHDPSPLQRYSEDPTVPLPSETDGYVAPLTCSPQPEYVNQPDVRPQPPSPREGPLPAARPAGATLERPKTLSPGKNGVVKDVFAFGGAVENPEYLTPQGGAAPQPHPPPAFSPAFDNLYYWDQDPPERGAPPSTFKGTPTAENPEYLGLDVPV

On to `CCOC(=O)c1cccc(NC(=O)CSc2nnc(-c3ccoc3C)n2CCOC)c1`, for which the viability in test [1] was 102%; in test [3], 102% (inactive); in test [4] it was 91.6% (inactive); in test [5], 89.7% (inactive); in test [6] (setting [9]) it was 92.4%; in test [6] (setting [10]) it was 89.7%. Further, in test [2], the Her2 level was 92% (inactive). Also, in test [6] (H69AR cells + 2 uM doxorubicin), the differential viability (reversal) is -2.74% (inactive). Besides, the inhibition in test [7] is -1.45% (inactive); in test [8], 0.81% (inactive).

For `O=C(/C=N/O)Nc1cccnc1`, the viability in test [1] was 110%; in test [3], 110% (inactive); in test [4], 91.3% (inactive); in test [5], 83.2% (inactive); in test [6] (setting [9]) it was 89.6%; in test [6] (setting [10]) it was 83.2%. Also, the Her2 level in test [2] is 90% (inactive). The differential viability (reversal) in test [6] (H69AR cells + 2 uM doxorubicin) is -6.35% (inactive). In addition, the inhibition in test [7] was -1.84% (inactive); in test [8], 3.71% (inactive).

As to `Clc1ccc(Cc2nn3c(-c4ccncc4)nnc3s2)cc1`, the viability in test [1] was 99.5%; in test [3] it was 99.5% (inactive); in test [4] it was 101% (inactive); in test [5] it was 96.9% (inactive); in test [6] (setting [9]) it was 97%; in test [6] (setting [10]), 96.9%. Further, the Her2 level in test [2] was 107% (inactive). In test [6] (H69AR cells + 2 uM doxorubicin), the differential viability (reversal) was -0.11% (inactive). In addition, the inhibition was -1.05% (inactive) in test [7] and 15.4% (inactive) in test [8].

On to `CC(C)NC(=O)CSCc1ccccc1Cl`, for which the viability in test [1] is 96%; in test [3] it was 96% (inactive); in test [4], 86.8% (inactive); in test [5] it was 94.8% (inactive); in test [6] (setting [9]), 76.8%; in test [6] (setting [10]) it was 94.8%. Moreover, the Her2 level in test [2] is 95% (inactive). For the same compound, in test [6] (H69AR cells + 2 uM doxorubicin), the differential viability (reversal) is 18% (inactive). Also, the inhibition in test [7] was -3.33% (inactive); in test [8] it was 0.97% (inactive).

Turning to `COCCNC(=O)c1c(N)n(CCC2=CCCCC2)c2nc3ccccc3nc12`, the viability was 102% in test [1]; 102% (inactive) in test [3]; 78.3% (inactive) in test [4]; 89% (inactive) in test [5]; 78.2% in test [6] (setting [9]); 89% in test [6] (setting [10]). In addition, the Her2 level in test [2] is 92% (inactive). In addition, the differential viability (reversal) in test [6] (H69AR cells + 2 uM doxorubicin) was 10.8% (inactive). Also, the results for the inhibition in test [7] and in test [8] were -6.03% (inactive) and -2.38% (inactive), respectively.

For the compound `O=C1C(Cl)=C(N2CCCCC2)C(=O)N1c1ccccc1Cl`, the viability in test [1] is 106%; in test [3], 106% (inactive); in test [4], 89.7% (inactive); in test [5] it was 81.8% (inactive); in test [6] (setting [9]) it was 80.4%; in test [6] (setting [10]), 81.8%. Further, the Her2 level in test [2] is 79.5% (inactive). For the same compound, the differential viability (reversal) in test [6] (H69AR cells + 2 uM doxorubicin) was 1.39% (inactive). Besides, the inhibition in test [7] is -2.6% (inactive); in test [8], 2.95% (inactive).

Regarding `Cc1c(NC(=O)CSc2nnc3sc4ccccc4n23)c(=O)n(-c2ccccc2)n1C`, the viability is 94% in test [1]; 94% (inactive) in test [3]; 106% (inactive) in test [4]; 90.4% (inactive) in test [5]; 89.6% in test [6] (setting [9]); 90.4% in test [6] (setting [10]). For the same compound, the Her2 level in test [2] was 92.5% (inactive). Besides, the differential viability (reversal) in test [6] (H69AR cells + 2 uM doxorubicin) was 0.76% (inactive). Also, the inhibition is 0.65% (inactive) in test [7] and -2.79% (inactive) in test [8].

With `COc1ccc(C(N)=O)cc1N`, the viability in test [1] was 77.5%; in test [3], 77.5% (inactive); in test [4] it was 105% (inactive); in test [5], 94.6% (inactive); in test [6] (setting [9]) it was 96.3%; in test [6] (setting [10]), 94.6%. In addition, the Her2 level in test [2] was 116% (inactive). For the same compound, in test [6] (H69AR cells + 2 uM doxorubicin), the differential viability (reversal) was -1.72% (inactive). Further, the inhibition in test [7] was 4.81% (inactive); in test [8], 18% (inactive).

In the case of `CC1(C)OC(=O)C(=CNc2ccccc2F)C(=O)O1`, the viability in test [1] is 102%; in test [3] it was 102% (inactive); in test [4] it was 97.6% (inactive); in test [5] it was 91.2% (inactive); in test [6] (setting [9]), 92.4%; in test [6] (setting [10]), 91.2%. For the same compound, the Her2 level in test [2] is 83.5% (inactive). In test [6] (H69AR cells + 2 uM doxorubicin), the differential viability (reversal) was -1.11% (inactive). Further, the inhibition in test [7] was -2.99% (inactive); in test [8], 2.06% (inactive).

Consider `CC1CCN(CCn2c(=S)[nH]c3ncccc3c2=O)CC1`, for which the viability in test [1] was 98.5%; in test [3] it was 98.5% (inactive); in test [4], 78.6% (inactive); in test [5] it was 104% (inactive); in test [6] (setting [9]) it was 93.9%; in test [6] (setting [10]), 104%. The Her2 level in test [2] was 95% (inactive). In addition, in test [6] (H69AR cells + 2 uM doxorubicin), the differential viability (reversal) was 9.6% (inactive). For the same compound, the inhibition in test [7] was -2.89% (inactive); in test [8], 0.83% (inactive).

Turning to `O=C1CCc2cc(S(=O)(=O)N3CCC(C(=O)NCc4ccccn4)CC3)ccc2N1`, the viability is 81% in test [1]; 81% (inactive) in test [3]; 98% (inactive) in test [4]; 96.7% (inactive) in test [5]; 95.3% in test [6] (setting [9]); 96.7% in test [6] (setting [10]). For the same compound, in test [2], the Her2 level is 89% (inactive). For the same compound, the differential viability (reversal) in test [6] (H69AR cells + 2 uM doxorubicin) was 1.42% (inactive). In addition, the inhibition in test [7] is -0.4% (inactive); in test [8], 14.4% (inactive).

As to `COc1ccc(CN(Cc2nc3ccccc3c(=O)[nH]2)C(=O)NC2CCCCC2)cc1`, the viability in test [1] is 95.5%; in test [3], 95.5% (inactive); in test [4] it was 91.4% (inactive); in test [5] it was 90.2% (inactive); in test [6] (setting [9]), 89.4%; in test [6] (setting [10]) it was 90.2%. Also, the Her2 level in test [2] is 71% (inactive). Besides, the differential viability (reversal) in test [6] (H69AR cells + 2 uM doxorubicin) is 0.78% (inactive). The inhibition is -4.61% (inactive) in test [7] and -0.5% (inactive) in test [8].

Regarding `O=C(CN1CCOCC1)N1CCN(C(=O)CN2CCOCC2)CC1`, the viability is 102% in test [1]; 102% (inactive) in test [3]; 93.7% (inactive) in test [4]; 104% (inactive) in test [5]; 88.9% in test [6] (setting [9]); 104% in test [6] (setting [10]). Further, the Her2 level in test [2] is 99.5% (inactive). In addition, in test [6] (H69AR cells + 2 uM doxorubicin), the differential viability (reversal) is 15.6% (inactive). Also, the inhibition in test [7] is -3.73% (inactive); in test [8], 1.97% (inactive).

Regarding `CCCc1cc(=O)n2[nH]c(-c3ccc(Br)cc3)cc2n1`, the viability in test [1] was 90.5%; in test [3], 90.5% (inactive); in test [4], 56.2% (inactive); in test [5] it was 73.1% (inactive); in test [6] (setting [9]) it was 88.7%; in test [6] (setting [10]) it was 73.1%. Moreover, the Her2 level in test [2] was 71.5% (inactive). Besides, in test [6] (H69AR cells + 2 uM doxorubicin), the differential viability (reversal) was -15.6% (inactive). For the same compound, the inhibition in test [7] was -2.76% (inactive); in test [8], -1.9% (inactive).

For `O=C(NCCCN1CCCC1=O)c1ccc2c(c1)NC(=O)C(N1CCOCC1)S2` (stereo not given), the viability in test [1] was 143%; in test [3], 143% (inactive); in test [4] it was 115% (inactive); in test [5], 89.5% (inactive); in test [6] (setting [9]) it was 83.3%; in test [6] (setting [10]), 89.5%. Also, in test [2], the Her2 level was 94.5% (inactive). Moreover, in test [6] (H69AR cells + 2 uM doxorubicin), the differential viability (reversal) was 6.1% (inactive). Further, the inhibition in test [7] is -6.4% (inactive); in test [8] it was 0.82% (inactive).
